Experimental findings from ChEMBL document CHEMBL3745692, “Novel iodoacetamido benzoheterocyclic derivatives with potent antileukemic activity are inhibitors of STAT5 phosphorylation” (Eur J Med Chem, 2016) are described below.

One experiment concerns the target Tubulin (Bos taurus, UniProt Q6B856+Q862L2+Q862F3). The experiment is described as follows: Inhibition of bovine brain tubulin polymerization by spectrophotometry. In outline: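 Bovine brain tubulin (10 µM) was pre-incubated with varying compound concentrations in glutamate buffer at 30 °C, then cooled to 0 °C. GTP was added ([…] final) and the mixture warmed to 30 °C. Assembly was followed by turbidity at 350 nm.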

The subject of experiment [1] is K562. Description: Cell cycle arrest in human K562 cells assessed as accumulation at G1 phase at 1 uM for 24 hrs by propidium iodide staining based flow cytometry (reference value: 39.27%). In kind it is functional. In outline:
(§1)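 K562 cells were exposed to compound for 24 h. They were then washed in ice-cold PBS and resuspended at 1×10^6/mL in a hypotonic solution of propidium iodide 50 µg/mL in 0.1% sodium citrate with 0.03% NP-40. After 30 min, DNA content was read by flow cytometry as single-parameter histograms and cell cycle phase distribution (%) was modelled.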
On the technique in general: Flow cytometry measures light scatter and fluorescence of single cells or particles in a stream.

The subject of experiment [2] is K562. Description: Cell cycle arrest in human K562 cells assessed as accumulation at G2M-phase at 1 uM for 24 hrs by propidium iodide staining based flow cytometry (reference value: 12.89%). The experiment is classed as functional. In short, it runs like this:
as §1

The subject of experiment [3] is K562. Description: Induction of apoptosis in human K562 cells after 48 hrs by annexinV and propidium iodide staining based flow cytometry. The note with it: K562, 48 h. In kind it is functional, cell-based. In outline:
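After 48 h drug exposure, 1×10^6 cells were washed in PBS and spun at 200×g for 5 min. They were stained with FITC-annexin V plus propidium iodide for 15 min at 20 °C and annexin V-positive cells counted by flow cytometry. Apoptosis was also scored morphologically with acridine orange/ethidium bromide, counting at least 300 cells. AC50 is the concentration inducing apoptosis in 50% of cells; mean ± SE from two to three experiments.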

In experiment [4] the test system is K562. Description: Cell cycle arrest in human K562 cells assessed as accumulation at S-phase at 1 uM for 24 hrs by propidium iodide staining based flow cytometry (reference value: 47.84%). In kind it is functional. In short, it runs like this:
as §1

The target of experiment [5] is T1, Signal transducer and activator of transcription 5A (Homo sapiens) (UniProt P42229).
T1 sequence (whole entry): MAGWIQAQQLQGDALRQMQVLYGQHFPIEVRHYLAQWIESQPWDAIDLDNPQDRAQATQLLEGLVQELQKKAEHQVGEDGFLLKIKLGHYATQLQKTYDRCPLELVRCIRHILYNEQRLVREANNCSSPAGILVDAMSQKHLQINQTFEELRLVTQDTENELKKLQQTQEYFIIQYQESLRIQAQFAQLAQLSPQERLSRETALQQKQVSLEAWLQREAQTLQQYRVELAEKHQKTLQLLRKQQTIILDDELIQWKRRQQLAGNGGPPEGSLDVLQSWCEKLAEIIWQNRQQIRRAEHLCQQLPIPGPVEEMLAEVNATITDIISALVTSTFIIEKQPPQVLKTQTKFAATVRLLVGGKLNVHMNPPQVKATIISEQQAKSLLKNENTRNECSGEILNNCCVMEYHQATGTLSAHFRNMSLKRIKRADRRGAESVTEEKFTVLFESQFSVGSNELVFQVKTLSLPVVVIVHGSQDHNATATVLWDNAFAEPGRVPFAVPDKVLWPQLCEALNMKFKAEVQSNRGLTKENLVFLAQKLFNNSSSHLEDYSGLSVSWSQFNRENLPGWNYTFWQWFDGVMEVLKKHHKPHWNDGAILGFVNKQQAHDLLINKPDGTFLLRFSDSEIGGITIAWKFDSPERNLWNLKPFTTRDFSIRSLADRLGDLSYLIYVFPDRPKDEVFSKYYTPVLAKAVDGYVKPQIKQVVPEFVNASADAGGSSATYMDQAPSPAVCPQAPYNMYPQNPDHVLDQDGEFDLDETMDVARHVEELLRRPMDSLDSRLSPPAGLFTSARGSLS
The experiment is described as follows: Inhibition of STAT5 phosphorylation in human K562 cells at 1 uM after 24 hrs by flow cytometry (reference value: 315.56). The experiment is classed as cell-based. In outline:
(§2)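 After 24 h exposure, about 1×10^6 K562 cells were PBS-washed and fixed/permeabilised for 20 min at 4 °C. They were then stained for 30 min at 4 °C with PE-conjugated anti-pSTAT5 monoclonal antibody, with an isotype antibody as control. Median fluorescence was read by flow cytometry and compared with untreated cells stained for pSTAT5.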

For the next experiment, the species on record is Bos taurus. Description: Inhibition of [3H]colchicine binding to bovine tubulin at 5 uM by DEAE-cellulose filter method. In short, it runs like this:
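Reaction mixtures contained 1 µM tubulin, 5 µM [3H]colchicine and 5 µM test compound. Result is given as % inhibition of colchicine binding ± SD.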

Experiment [6] has as its system K562. The experiment is described as follows: Antiproliferative activity against human K562 cells after 48 hrs by trypan blue dye exclusion assay. In kind it is functional, cell-based. The following applies: K562, 48 h.
Experiment [7] addresses T1, Signal transducer and activator of transcription 5A (Homo sapiens). The experiment is described as follows: Inhibition of STAT5 phosphorylation in human K562 cells at 0.5 uM after 24 hrs by flow cytometry relative to control. In kind it is cell-based. In outline:
as §2

Experiment [8] deals with K562. Description: Potency index, ratio IC50 of imatinib mesilate to IC50 of compound for antiprolifertive activity against human K562. The experiment is classed as functional. In short, it runs like this:
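K562 cells grown in RPMI 1640 with 10% FCS at 37 °C, 5% CO2. 2×10^5 cells/mL exposed to a range of concentrations for 48 h. Viable cells counted by trypan blue exclusion, as % of control.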

Experiment [9] has as its target T1, Signal transducer and activator of transcription 5A (Homo sapiens). The experiment is described as follows: Inhibition of STAT5 phosphorylation in human K562 cells at 0.5 uM after 24 hrs by flow cytometry (reference value: 315.56). The experiment is classed as cell-based. In outline:
as §2

The subject of experiment [10] is K562. Description: Cell cycle arrest in human K562 cells assessed as accumulation at G2M-phase at 0.5 uM for 24 hrs by propidium iodide staining based flow cytometry (reference value: 12.89%). The experiment is classed as functional. In short, it runs like this: (§3)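 K562 cells in RPMI 1640 with 10% FCS, penicillin/streptomycin and L-glutamine, 5% CO2, 37 °C; exposed 24 h. Cells washed in ice-cold PBS, resuspended at 1×10^6/mL in hypotonic solution of propidium iodide 50 µg/mL in 0.1% sodium citrate plus 0.03% nonidet P-40 for 30 min. DNA content read as single-parameter flow cytometry histograms; phase distribution modelled.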

The subject of experiment [11] is K562. Description: Cell cycle arrest in human K562 cells assessed as accumulation at S-phase at 0.5 uM for 24 hrs by propidium iodide staining based flow cytometry (reference value: 47.84%). The experiment is classed as functional. In short, it runs like this:
as §3

The test system of experiment [12] is K562. The experiment is described as follows: Potency index, ratio AC50 of imatinib mesilate to AC50 of compound for induction of apoptosis in human K562. In kind it is functional. In outline: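 K562 cells in RPMI 1640 with 10% FCS, treated 48 h over a concentration range. Apoptosis scored morphologically after acridine orange/ethidium bromide staining (≥300 cells counted, chromatin condensation, apoptotic bodies) and by annexin V-FITC/propidium iodide flow cytometry. AC50 is the concentration giving 50% apoptotic cells, mean ± SE of 2–3 experiments.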

Experiment [13] relates to K562. Description: Cell cycle arrest in human K562 cells assessed as accumulation at G1 phase at 0.5 uM for 24 hrs by propidium iodide staining based flow cytometry (reference value: 39.27%). In kind it is functional. In outline:
as §3

In experiment [14] the test system is K562. The experiment is described as follows: Cell cycle arrest in human K562 cells assessed as accumulation at G2M-phase at 5 uM for 24 hrs by propidium iodide staining based flow cytometry (reference value: 12.89%). The experiment is classed as functional. In short, it runs like this:
as §1

Experiment [15] deals with T1, Signal transducer and activator of transcription 5A (Homo sapiens). The experiment is described as follows: Inhibition of STAT5 phosphorylation in human K562 cells at 5 uM after 24 hrs by flow cytometry (reference value: 315.56). In kind it is cell-based. In outline:
as §2

For experiment [16], the system named is K562. The experiment is described as follows: Cell cycle arrest in human K562 cells assessed as accumulation at S-phase at 5 uM for 24 hrs by propidium iodide staining based flow cytometry (reference value: 47.84%). In kind it is functional. In short, it runs like this: as §1
The test system of experiment [17] is K562. The experiment is described as follows: Cell cycle arrest in human K562 cells assessed as accumulation at G1 phase at 5 uM for 24 hrs by propidium iodide staining based flow cytometry (reference value: 39.27%). The experiment is classed as functional. In outline:
as §1

pIC50: −log10 of the molar value.

`COc1cc(C(=O)c2sc3c(C)cccc3c2NC(=O)CI)cc(OC)c1OC` yielded an IC50 at Tubulin of 1100 nM. Further, the values for the Activity with K562 [1], in the experiment with K562 [2] and in the experiment with K562 [4] were 79.88%, 2.99% and 17.13%, respectively. Moreover, the AC50 with K562 [3] was 2800 nM. The molecule further gave a Flu intensity in experiment [5] of 45.2. The molecule also gave an inhibition in the experiment listed under Bos taurus of 65%. The same molecule had a pIC50 with K562 [6] of 6.40.

For `COc1cc2oc(C(=O)c3cc(OC)c(OC)c(OC)c3)c(C)c2cc1NC(=O)CI`, the inhibition in [7] was found to be 44%. Moreover, the “Ratio IC50” value in the experiment on K562 [8] is 3.1; in the experiment with K562 [12], 2.7. This molecule also came in with an AC50 in the experiment with K562 [3] of 250 nM. The Flu intensity in experiment [9] is 176. The Activity with K562 [10] came out at 28.76%; in the experiment with K562 [11] it was 35.47%; in the experiment on K562 [13] it was 35.78%. In addition, in the experiment on K562 [6], the pIC50 was 7.15.

As to `O=C(CI)Nc1c(C(=O)c2ccccc2)oc2ccccc12`, the Activity turned out to be 11.4% with K562 [14], 20.28% in the experiment with K562 [16] and 68.32% with K562 [17]. On Tubulin, this molecule returned an IC50 of more than 20000 nM. The molecule also came in with a Flu intensity in [15] of 103. In the experiment on K562 [3], this molecule came in with an AC50 of 5900 nM. This molecule gave a pIC50 in the experiment with K562 [6] of 6.00.

What is called IC50 is the point on the concentration scale where inhibition reaches its midpoint. In general, AC50 refers to the concentration giving half of the maximal activity seen. A word on the inhibition: it is the share of the control response that was lost under treatment. For orientation: pIC50 means the negative decadic logarithm of the IC50, by convention in mol/L.
